Test results published in ChEMBL document CHEMBL2062479, “Synthesis and biological evaluation of derivatives of 2-{2-fluoro-4-[(2-oxocyclopentyl)methyl]phenyl}propanoic acid: nonsteroidal anti-inflammatory drugs with low gastric ulcerogenic activity” (J Med Chem, 2012).
Activity calls are given as the source filed them. The rule behind the calls is not given here.

Tests used:
[1] = target: T1, Prostaglandin G/H synthase 1 (Homo sapiens, UniProt P23219); assay: Inhibition of human whole blood COX-1 assessed as inhibition of TXB2 production at 10 uM by EIA
T1 sequence (P23219 whole entry): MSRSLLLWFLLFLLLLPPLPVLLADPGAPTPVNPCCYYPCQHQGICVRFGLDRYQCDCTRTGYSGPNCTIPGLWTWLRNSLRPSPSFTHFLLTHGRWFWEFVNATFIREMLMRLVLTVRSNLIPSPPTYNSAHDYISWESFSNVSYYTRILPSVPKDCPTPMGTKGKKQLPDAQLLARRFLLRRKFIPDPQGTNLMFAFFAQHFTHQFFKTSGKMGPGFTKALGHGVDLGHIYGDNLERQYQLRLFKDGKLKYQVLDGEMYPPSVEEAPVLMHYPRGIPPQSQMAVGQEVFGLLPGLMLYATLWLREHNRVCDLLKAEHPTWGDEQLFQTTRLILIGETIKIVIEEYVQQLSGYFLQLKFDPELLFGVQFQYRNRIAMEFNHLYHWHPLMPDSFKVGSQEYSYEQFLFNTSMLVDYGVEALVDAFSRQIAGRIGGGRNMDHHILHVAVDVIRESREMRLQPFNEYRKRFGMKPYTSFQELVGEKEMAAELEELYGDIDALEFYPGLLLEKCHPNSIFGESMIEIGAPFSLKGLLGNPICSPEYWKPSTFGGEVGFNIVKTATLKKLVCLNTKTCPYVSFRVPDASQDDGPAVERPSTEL
Summary of the method: (§1)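 Human whole blood COX assay, with COX-1 and COX-2 read as prostaglandin biosynthesis. Relative inhibition (%) was taken at fixed test concentrations of 10 and 100 μM. Mean ± SEM, n = 3−6.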

[2] = target: T2, Prostaglandin G/H synthase 2 (Homo sapiens) (UniProt P35354); assay: Inhibition of LPS-stimulated human whole blood COX-2 assessed as inhibition of PGE2 production at 10 uM by EIA; summary of the method: as §1
T2 sequence (whole entry): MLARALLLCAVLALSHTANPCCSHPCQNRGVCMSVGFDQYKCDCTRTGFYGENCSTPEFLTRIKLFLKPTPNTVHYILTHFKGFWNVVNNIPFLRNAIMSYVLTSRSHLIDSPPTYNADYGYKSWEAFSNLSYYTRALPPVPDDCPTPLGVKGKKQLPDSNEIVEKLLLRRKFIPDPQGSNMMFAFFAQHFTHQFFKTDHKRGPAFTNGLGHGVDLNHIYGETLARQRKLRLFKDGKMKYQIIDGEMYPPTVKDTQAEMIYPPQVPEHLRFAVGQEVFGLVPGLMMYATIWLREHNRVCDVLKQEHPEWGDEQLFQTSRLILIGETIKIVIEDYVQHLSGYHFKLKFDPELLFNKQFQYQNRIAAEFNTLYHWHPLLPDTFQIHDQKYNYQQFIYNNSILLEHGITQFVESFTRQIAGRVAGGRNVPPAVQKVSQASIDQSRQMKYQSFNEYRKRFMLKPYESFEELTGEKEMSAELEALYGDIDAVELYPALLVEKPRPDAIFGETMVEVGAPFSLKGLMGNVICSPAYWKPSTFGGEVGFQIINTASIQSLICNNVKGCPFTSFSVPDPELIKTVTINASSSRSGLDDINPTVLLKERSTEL

[3] = target: T2, Prostaglandin G/H synthase 2 (Homo sapiens); assay: Inhibition of LPS-stimulated human whole blood COX-2 assessed as inhibition of PGE2 production at 100 uM by EIA; summary of the method: as §1
Rattus norvegicus [4] = assay: Antiinflammatory activity against Wistar rat assessed as inhibition of carrageenan induced edema volume at 37.3 uM/kg, po administered 1 hr prior carrageenan-challenge measured after 3 hrs post challenge; assay type: functional
Summary of the method: (§2)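 Oral dose of 37.3 μM/kg. Carrageenan (1%) was injected intradermally into the left hindpaw 1 h later. Edema was measured 3 h and 6 h after challenge, and relative inhibition of the edema volume increase was calculated. Mean ± SEM, n = 3−6.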

[5] = target: T1, Prostaglandin G/H synthase 1; assay: Inhibition of human whole blood COX-1 assessed as inhibition of TXB2 production at 100 uM by EIA; summary of the method: as §1
Rattus norvegicus [6] = assay: Antiinflammatory activity against Wistar rat assessed as inhibition of carrageenan induced edema volume at 37.3 uM/kg, po administered 1 hr prior carrageenan-challenge measured after 6 hrs post challenge; assay type: functional; summary of the method: as §2
Homo sapiens = species on record: Homo sapiens; assay: Selectivity index, ratio of IC50 for human COX1 to IC50 for human COX2
Summary of the method: (§3)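 Human whole blood COX-1 and COX-2 assay run over a range of test concentrations. IC50 was fitted to a four-parameter logistic dose−response curve, and the COX-1/COX-2 ratio was computed from the two IC50 values. Mean ± SEM, n = 3−6.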

Rattus norvegicus [7] = assay: Antiinflammatory activity against Wistar rat assessed as inhibition of carrageenan induced edema volume at 3.73 to 37.3 uM/kg, po administered 1 hr prior carrageenan-challenge measured after 3 to 6 hrs post challenge; assay type: functional, organism-based
Summary of the method: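 Rats dosed orally at 3.73, 11.2 or 37.3 μM/kg. Carrageenan (1%) was injected intradermally into the left hindpaw 1 h after dosing. Footpad edema was measured 3 and 6 h after carrageenan, and relative inhibition of the edema volume increase was calculated. Mean ± SEM, n = 3−6.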

Rattus norvegicus [8] = assay: Toxicity in rat assessed as gastric ulcerogenic activity at 0.37 to 7.45 mM/kg, po measured after 8 hrs; assay type: organism-based, Stomach; details: in vivo
Summary of the method: (§4)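 Rats were given oral doses of 0.37, 0.75, 1.12, 1.86, 3.73 or 7.45 mM/kg. Stomachs were removed 8 h later and scored for hemorrhagic damage. Mean ± SEM, n = 3−6.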

[9] = target: T3, Prostaglandin G/H synthase 2 (Homo sapiens, UniProt P35354); assay: Inhibition of LPS-stimulated human whole blood COX-2 assessed as inhibition of PGE2 production by EIA; summary of the method: as §3
T3 sequence (P35354 whole entry): T2 sequence (whole entry)

[10] = target: T1, Prostaglandin G/H synthase 1; assay: Inhibition of human whole blood COX-1 assessed as inhibition of TXB2 production by EIA; summary of the method: as §3
Rattus norvegicus [11] = assay: Toxicity in rat assessed as gastric ulcerogenic activity at 7.45 mM/kg, po measured after 8 hrs; assay type: organism-based, Stomach; details: in vivo, 7450 µM; summary of the method: as §4

Structure (SMILES) | inhibition [1] | inhibition [2] | inhibition [3] | inhibition (INH) (Rattus norvegicus [4]) | inhibition [5] | inhibition (INH) (Rattus norvegicus [6]) | Ratio IC50 (Homo sapiens) | inhibition (Rattus norvegicus [7]) | Activity (Rattus norvegicus [8]) | IC50 [9] | IC50 [10] | Activity (Rattus norvegicus [11])
CCC(=O)C(C)Cc1ccc(C(C)C(=O)O)c(F)c1 (stereo not given) | 0% | 0% | 0% | <0% | 13.5% | <0% | – | – | – | – | – | –
CC(C(=O)O)c1ccc(CC2CCCC2=O)cc1F (stereo not given) | 32.7% | 44.2% | 81.8% | 41.8% | 85.7% | 54.1% | 1.7 | Active | Non-toxic | – | – | –
CC(C(=O)O)c1ccc(OC2CCCC2)cc1F (stereo not given) | 65% | 39.7% | 96.4% | 40.4% | 81.4% | 51.9% | 0.1 | – | Non-toxic | 26.3 µM | 3 µM | Non-toxic
CC(C(=O)O)c1ccc(NC2CCCC2)cc1F (stereo not given) | 34.7% | 40.7% | 91.9% | 45.5% | 92% | 60.1% | 0.7 | Active | Non-toxic | 21.3 µM | 15.6 µM | Non-toxic
CC(C(=O)O)c1ccc(NC2CCCCC2)cc1F (stereo not given) | 0% | 0% | 30% | <0% | 0% | 19.2% | – | – | – | – | – | –
CC(C(=O)O)c1ccc(O[C@H]2CCC[C@@H]2O)cc1F (stereo not given in full) | 10.4% | 25.4% | 80.2% | <0% | 78.2% | 13.3% | – | – | – | – | – | –
CC(C(=O)O)c1c(F)cc(CC2CCCC2=O)cc1-c1ccc(O)cc1 (stereo not given) | 0% | 15.4% | 38% | <0% | 7.2% | <0% | – | – | – | – | – | –
CC(C(=O)O)c1ccc(SC2CCCC2)cc1F (stereo not given) | 4.7% | 15.6% | 80.1% | <0% | 87.9% | 9.5% | – | – | – | – | – | –
CC(C(=O)O)c1ccc(S[C@H]2CCC[C@@H]2O)cc1F (stereo not given in full) | 0% | 0% | 64.4% | <0% | 47.6% | <0% | – | – | – | – | – | –
CC(C(=O)O)c1ccc(OC2CCCC2=O)cc1F (stereo not given) | 80.6% | 27.6% | 82.5% | 30.3% | 82.3% | 25% | 0.1 | – | – | 24.1 µM | 1.5 µM | –
CC(C(=O)O)c1c(F)cc(CC2CCCC2=O)cc1Br (stereo not given) | 13.8% | 0% | 0% | <0% | 49.7% | <0% | – | – | – | – | – | –
CC(C(=O)O)c1ccc(Cc2ccco2)cc1F (stereo not given) | 26.3% | 64.1% | 96.1% | 38.9% | 79.9% | 45.8% | 5.3 | – | Non-toxic | 4.1 µM | 21.6 µM | –
CC(C(=O)O)c1ccc(Cc2ccsc2)cc1F (stereo not given) | 53.9% | 60.2% | 99.5% | 40.2% | 87.4% | 33.4% | 1.2 | – | Toxic | 8.3 µM | 9.5 µM | –
CCC(Cc1ccc(C(C)C(=O)O)c(F)c1)C(C)=O (stereo not given) | 78% | 0% | 82.2% | 20.9% | 98.1% | 20.2% | – | – | – | – | – | –
CC(C(=O)O)c1ccc(Cc2cccs2)cc1F (stereo not given) | 27.4% | 45.8% | 89.2% | 12.5% | 76.5% | 28% | 1.5 | – | – | 13 µM | 19.9 µM | –
Cc1ccc(-c2cc(C(F)(F)F)nn2-c2ccc(S(N)(=O)=O)cc2)cc1 | – | – | – | – | – | – | 22.7 | – | – | – | – | –
CC(C(=O)O)c1ccc(N[C@H]2CCC[C@@H]2O)cc1F (stereo not given in full) | 54.6% | 45.3% | 77.6% | 20.6% | 83.4% | 5.7% | 0.7 | – | – | 14 µM | 9 µM | –
CC(C(=O)O)c1c(F)cc(CC2CCCC2=O)cc1F (stereo not given) | 11.3% | 0% | 70.9% | 21.6% | 79.3% | 17.7% | – | – | – | – | – | –
CC(C(=O)O)c1ccc(SC2CCCC2=O)cc1F (stereo not given) | 0% | 55.5% | 93.1% | 38% | 60.7% | 27.2% | – | – | – | – | – | –
CC(C(=O)O)c1ccc(CC2CCCC2=O)cc1 (stereo not given) [LOXOPROFEN] | 35% | 53.2% | 97.4% | 44% | 87.5% | 53.1% | 2.3 | – | Toxic | – | – | –
CC(C(=O)O)c1cc(F)c(CC2CCCC2=O)cc1F (stereo not given) | 0% | 15% | 84.8% | <0% | 81% | <0% | – | – | – | – | – | –
CC(C(=O)O)c1ccc(Cc2ccoc2)cc1F (stereo not given) | 30.9% | 58.7% | 90.9% | 32.7% | 57.5% | 45.2% | 7.6 | – | Non-toxic | 4 µM | 30.1 µM | –
CC(C(=O)O)c1ccc(N[C@H]2CCCC[C@@H]2O)cc1F (stereo not given in full) | 0% | 28.3% | 76.7% | <0% | 0% | <0% | – | – | – | – | – | –
